{
  "source": "ChEMBL document CHEMBL4359895",
  "about": "“Discovery and biological evaluation of darolutamide derivatives as inhibitors and down-regulators of wild-type AR and the mutants” (Eur J Med Chem, 2019)",
  "key": {"VCaP [1]": {"system": "VCaP", "assay": "Inhibition of AR splice variant 7 mutant gene expression in human VCaP cells at 10 to 30 uM incubated for 24 hrs by qRT-PCR analysis", "type": "functional, cell-based", "summary_of_the_method": "(§1)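 LNCaP, VCaP and 22Rv1 cells treated with DMSO or compounds for 24 h. AR-full and AR-V7 mRNA measured by qRT-PCR and normalised to GAPDH. Mean ± SD, n = 3, compared with DMSO by two-tailed t test.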"}, "LNCaP [2]": {"system": "LNCaP", "assay": "Inhibition of AR splice variant 7 mutant gene expression in human LNCAP cells at 5 to 20 uM incubated for 24 hrs by qRT-PCR analysis", "type": "functional, cell-based", "summary_of_the_method": "as §1"}, "[3]": {"biological_target": "T1, Androgen receptor (Homo sapiens) (UniProt P10275)", "T1 sequence (whole entry)": "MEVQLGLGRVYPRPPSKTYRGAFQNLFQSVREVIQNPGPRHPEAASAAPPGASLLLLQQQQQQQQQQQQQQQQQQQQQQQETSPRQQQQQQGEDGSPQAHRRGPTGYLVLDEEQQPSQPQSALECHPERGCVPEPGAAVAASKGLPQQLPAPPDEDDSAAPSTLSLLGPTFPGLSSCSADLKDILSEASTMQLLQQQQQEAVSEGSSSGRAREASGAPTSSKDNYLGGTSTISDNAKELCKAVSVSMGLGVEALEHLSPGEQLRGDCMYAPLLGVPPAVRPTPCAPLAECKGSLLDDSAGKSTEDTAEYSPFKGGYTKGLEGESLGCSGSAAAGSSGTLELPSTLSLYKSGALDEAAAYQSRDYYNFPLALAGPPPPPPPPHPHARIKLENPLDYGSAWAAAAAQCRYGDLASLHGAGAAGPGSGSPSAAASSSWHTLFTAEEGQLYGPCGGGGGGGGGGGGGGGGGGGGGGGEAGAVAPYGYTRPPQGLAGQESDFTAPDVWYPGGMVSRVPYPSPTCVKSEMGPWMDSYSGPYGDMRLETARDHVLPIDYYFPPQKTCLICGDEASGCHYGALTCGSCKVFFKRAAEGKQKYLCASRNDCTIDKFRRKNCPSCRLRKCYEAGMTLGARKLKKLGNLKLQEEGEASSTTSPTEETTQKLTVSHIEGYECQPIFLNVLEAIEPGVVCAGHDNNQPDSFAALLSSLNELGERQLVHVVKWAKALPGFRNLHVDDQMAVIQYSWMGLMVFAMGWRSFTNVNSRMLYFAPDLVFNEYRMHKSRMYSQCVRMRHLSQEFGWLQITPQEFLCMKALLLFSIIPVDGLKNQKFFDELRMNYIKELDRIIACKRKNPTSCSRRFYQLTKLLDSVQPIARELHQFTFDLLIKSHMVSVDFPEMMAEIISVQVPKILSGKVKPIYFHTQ", "assay": "Inhibition of AR in human HEK293 cells assessed as decrease in receptor transactivation at 10 uM incubated for 24 hrs by dual luciferase reporter gene assay", "type": "cell-based", "summary_of_the_method": "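HEK 293 cells transiently co-transfected with wt-AR expression vector and an androgen-responsive luciferase reporter construct. Cells given 2 nM testosterone plus 10 µM test compound (final concentrations). Read-out by luciferase, mean ± SD, n = 3.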"}, "VCaP [4]": {"system": "VCaP", "assay": "Inhibition of AR splice variant 7 mutant expression in human VCaP cells at 10 to 30 uM incubated for 24 hrs by Western blot analysis analysis", "type": "functional, cell-based", "summary_of_the_method": "(§2)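 LNCaP, VCaP and 22Rv1 cells grown in medium with 10% (v/v) FBS. Treated with compounds or DMSO for 24 h. AR-full and AR splice-variant protein then assessed by western blot.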"}, "CWR22R [5]": {"system": "CWR22R", "assay": "Inhibition of AR protein expression in human 22Rv1 cells at 10 to 30 uM incubated for 24 hrs by Western blot analysis", "type": "functional, cell-based", "summary_of_the_method": "as §2"}, "LNCaP [6]": {"system": "LNCaP", "assay": "Inhibition of AR splice variant 7 mutant expression in human LNCAP cells at 5 to 20 uM incubated for 24 hrs by Western blot analysis analysis", "type": "functional, cell-based", "summary_of_the_method": "as §2"}, "CWR22R [7]": {"system": "CWR22R", "assay": "Antiproliferative activity against human 22Rv1 expressing AR assessed as reduction in cell viability incubated for 6 days by CCK-8 assay", "type": "functional, cell-based", "settings": "22Rv1, 144 h", "summary_of_the_method": "(§3)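 Cell proliferation assay run on LNCaP/AR, VCaP, 22Rv1, PC-3 and L-02 cells, with PC-3 and L-02 serving as AR-independent toxicity controls. IC50 fitted in GraphPad Prism 5 as the mean of at least two experiments, each in duplicate. Deviations under 35%.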"}, "L02": {"system": "L02", "assay": "Cytotoxicity against human L02 assessed as reduction in cell viability incubated for 6 days by CCK-8 assay", "type": "cell-based", "settings": "L02, 144 h", "summary_of_the_method": "as §3"}, "LNCaP [8]": {"system": "LNCaP", "assay": "Inhibition of AR protein expression in human LNCAP cells at 5 to 20 uM incubated for 24 hrs by Western blot analysis", "type": "functional, cell-based", "summary_of_the_method": "as §2"}, "LNCaP [9]": {"system": "LNCaP", "assay": "Inhibition of AR mRNA level in human LNCAP cells at 5 to 30 uM incubated for 24 hrs by qRT-PCR analysis", "type": "functional, cell-based", "summary_of_the_method": "as §1"}, "CWR22R [10]": {"system": "CWR22R", "assay": "Inhibition of AR splice variant 7 mutant gene expression in human 22Rv1 cells at 10 to 40 uM incubated for 24 hrs by qRT-PCR analysis", "type": "functional, cell-based", "summary_of_the_method": "as §1"}, "[11]": {"assay": "Plasma concentration in Sprague-Dawley rat 30 mg/kg, po measured up to 24 hrs by LC-MS/MS analysis", "type": "ADME, organism-based", "summary_of_the_method": "(§4)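 Rats dosed orally at 30 mg/kg, compound formulated in 10% DMA / 90% PEG200. Plasma levels followed over time to build concentration-time curves, from which T1/2, Tmax, Cmax and AUC were derived.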"}, "LNCaP [12]": {"system": "LNCaP", "assay": "Inhibition of AR splice variant 7 mutant expression in human LNCAP cells at 5 to 30 uM incubated for 24 hrs by Western blot analysis analysis", "type": "functional, cell-based", "summary_of_the_method": "as §2"}, "LNCaP [13]": {"system": "LNCaP", "assay": "Induction of androgen receptor splice variant 7 mutant degradation in human LNCAP cells at 30 uM incubated upto 26 hrs in presence of bortezomib/MG132 by Western blot analysis", "type": "functional, cell-based"}, "[14]": {"assay": "Half life in Sprague-Dawley rat 30 mg/kg, po measured up to 24 hrs by LC-MS/MS analysis", "type": "ADME, organism-based", "settings": "in vivo", "summary_of_the_method": "as §4"}, "VCaP [15]": {"system": "VCaP", "assay": "Inhibition of AR mRNA level in human VCaP cells at 10 to 40 uM incubated for 24 hrs by qRT-PCR analysis", "type": "functional, cell-based", "summary_of_the_method": "as §1"}, "LNCaP [16]": {"system": "LNCaP", "assay": "Inhibition of AR splice variant 7 mutant gene expression in human LNCAP cells at 5 to 30 uM incubated for 24 hrs by qRT-PCR analysis", "type": "functional, cell-based", "summary_of_the_method": "as §1"}, "VCaP [17]": {"system": "VCaP", "assay": "Antitumor activity against castration-resistant human VCaP cells xenografted in BALB/c mouse assessed as tumor growth inhibition at 60 mg/kg, po administered for 40 days", "type": "functional", "settings": "960 h, read-out: TGI", "summary_of_the_method": "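Castration-resistant VCaP xenografts grown in male BALB/c nude mice. Animals dosed once daily for 40 days alongside a vehicle group. Tumor volume tracked over time, with tumor weights taken at end. Reported as tumor growth inhibition, mean ± SEM, N = 8-9 per group.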"}, "[18]": {"assay": "AUC (0 to t) in Sprague-Dawley rat 30 mg/kg, po measured up to 24 hrs by LC-MS/MS analysis", "type": "ADME, organism-based", "parameters": "dose 30 mg/kg, time < 24 hr, route oral", "settings": "in vivo", "summary_of_the_method": "as §4"}, "CWR22R [19]": {"system": "CWR22R", "assay": "Inhibition of AR mRNA level in human 22Rv1 cells at 10 to 40 uM incubated for 24 hrs by qRT-PCR analysis", "type": "functional, cell-based", "summary_of_the_method": "as §1"}, "VCaP [20]": {"system": "VCaP", "assay": "Inhibition of AR splice variant 7 mutant expression in human VCaP cells at 10 to 40 uM incubated for 24 hrs by Western blot analysis analysis", "type": "functional, cell-based", "summary_of_the_method": "as §2"}},
  "note": "The source made the active and inactive calls. No cut-off for these calls is given here.",
  "data": [
    {"molecule": "C[C@@H](Cn1ccc(-c2ccc(C#N)c(Cl)c2)n1)Nc1cccc2ncccc12", "values": [
      {"measurement": "inhibition", "setting": "VCaP [1]", "value": "Active"},
      {"measurement": "inhibition", "setting": "LNCaP [2]", "value": "Active"},
      {"measurement": "inhibition", "setting": "[3]", "value": "Active"},
      {"measurement": "inhibition", "setting": "VCaP [4]", "value": "Active"},
      {"measurement": "inhibition", "setting": "CWR22R [5]", "value": "Active"},
      {"measurement": "inhibition", "setting": "LNCaP [6]", "value": "Active"},
      {"measurement": "IC50", "setting": "CWR22R [7]", "value": 3.92, "unit": "µM"},
      {"measurement": "IC50", "setting": "L02", "value": 16.6, "unit": "µM"},
      {"measurement": "inhibition", "setting": "LNCaP [8]", "value": "Active"}
    ]},
    {"molecule": "C[C@@H](Cn1ccc(-c2ccc(C#N)c(Cl)c2)n1)Nc1ncnc2nc[nH]c12", "values": [
      {"measurement": "inhibition", "setting": "LNCaP [9]", "value": "Active"},
      {"measurement": "inhibition", "setting": "CWR22R [10]", "value": "Active"},
      {"measurement": "Cmax", "setting": "[11]", "value": 2650, "unit": "ng/mL"},
      {"measurement": "inhibition", "setting": "LNCaP [12]", "value": "Active"},
      {"measurement": "Activity", "setting": "LNCaP [13]", "value": "inactive"},
      {"measurement": "half-life", "setting": "[14]", "value": 1.79, "unit": "h"},
      {"measurement": "inhibition", "setting": "[3]", "value": "Active"},
      {"measurement": "inhibition", "setting": "VCaP [15]", "value": "Active"},
      {"measurement": "inhibition", "setting": "LNCaP [16]", "value": "Active"},
      {"measurement": "inhibition in vivo at 60 mg/kg", "setting": "VCaP [17]", "value": 77.8, "unit": "%"},
      {"measurement": "AUC(0-t) at 24 h", "setting": "[18]", "value": 7280, "unit": "ng·h/mL"},
      {"measurement": "inhibition", "setting": "VCaP [4]", "value": "Active"},
      {"measurement": "inhibition", "setting": "CWR22R [19]", "value": "Active"},
      {"measurement": "IC50", "setting": "CWR22R [7]", "value": 4.24, "unit": "µM"},
      {"measurement": "IC50", "setting": "L02", "value": 27.9, "unit": "µM"},
      {"measurement": "inhibition", "setting": "VCaP [20]", "value": "Active"}
    ]}
  ]
}
